Test [1] relates to Bacteria. Description: Inhibition of bacterial AmpC beta-lactamase at 5 uM preincubated for 5 min followed by CENTA chromogenic substrate addition by spectrophotometric method relative to control. The method, boiled down:
(§1)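 AmpC β-lactamase mixed with colloidal aggregator in 50 mM KPi pH 7 at room temperature, mixed by pipetting, incubated 30 s–15 min. Then 70 μM CENTA added and absorbance followed at 405 nm for 150 s. % activity is the initial rate relative to an aggregator-free control. T90 is the incubation time to reach 10% activity.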

Test [2] concerns Bacteria. Description: Inhibition of bacterial AmpC beta-lactamase at 5 uM preincubated for 2 mins followed by CENTA chromogenic substrate addition by spectrophotometric method relative to control. In short, it runs like this: as §1
Test [3] has as its system Bacteria. Description: Inhibition of bacterial AmpC beta-lactamase at 5 uM preincubated for 1 min followed by CENTA chromogenic substrate addition by spectrophotometric method relative to control. In short, it runs like this: as §1
Test [4] concerns Bacteria. Description: Inhibition of bacterial AmpC beta-lactamase at 10 uM using 2 nM of enzyme preincubated for 30 sec followed by CENTA chromogenic substrate addition by spectrophotometric assay relative to control. The method, boiled down:
as §1

Test [5] relates to Bacteria. In words: Inhibition of bacterial AmpC beta-lactamase at 10 uM using 2 nM of enzyme preincubated for 5 mins followed by CENTA chromogenic substrate addition by spectrophotometric assay relative to control. In short, it runs like this: as §1
Test [6] deals with Bacteria. Description: Inhibition of bacterial AmpC beta-lactamase at 10 uM using 10 nM of enzyme preincubated for 30 sec followed by CENTA chromogenic substrate addition by spectrophotometric assay relative to control. The method, boiled down: as §1
Test [7] has as its system Bacteria. Description: Inhibition of bacterial AmpC beta-lactamase at 10 uM of 10 nM of enzyme preincubated for 5 min followed by CENTA chromogenic substrate addition by spectrophotometric assay relative to control. Also on record: scale not given: the % may be the effect or the level left. In short, it runs like this: as §1
The target in test [8] is T1, Malate dehydrogenase, mitochondrial (Homo sapiens) (UniProt P40926).
T1 sequence (whole entry): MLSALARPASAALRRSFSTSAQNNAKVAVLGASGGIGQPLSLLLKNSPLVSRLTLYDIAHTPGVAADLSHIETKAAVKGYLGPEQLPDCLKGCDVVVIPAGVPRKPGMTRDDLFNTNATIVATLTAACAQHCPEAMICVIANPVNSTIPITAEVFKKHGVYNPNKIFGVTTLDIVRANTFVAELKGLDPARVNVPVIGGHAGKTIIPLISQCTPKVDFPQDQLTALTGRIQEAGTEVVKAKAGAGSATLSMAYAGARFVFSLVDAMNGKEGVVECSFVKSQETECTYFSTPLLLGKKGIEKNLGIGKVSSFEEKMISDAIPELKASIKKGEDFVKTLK
In words: Inhibition of malate dehydrogenase (unknown origin) assessed as time to reach 90% inhibition pretreated with 50 mM KPi for 15 mins followed by nicotinamide adenine dinucleotide addition measured every 150 sec by spectrophotometric method. As to conditions: dose 5.0 mM, in the assay text read “5 mM KPi” for “50 mM KPi”. In short, it runs like this: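 Porcine heart MDH mixed with colloidal aggregator in 50 mM KPi pH 7 at room temperature, incubated 30 s–15 min. Reaction started with 200 μM NADH and 200 μM oxaloacetic acid, followed at 340 nm for 150 s. Initial rate relative to an aggregator-free control gives % activity. T90 is the incubation time to 10% activity.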

Test [9] relates to Bacteria. In words: Inhibition of bacterial AmpC beta-lactamase preincubated for 30 sec in absence of preloaded MDH relative to control. Conditions: concentration not given here. The method, boiled down: (§2)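 AmpC activity with 70 μM CENTA, read at 405 nm for 150 s, in 50 mM KPi pH 7 at room temperature. For preloading, the aggregator was incubated 5 min with MDH before AmpC was added and incubated for varying times. % activity is relative to an aggregator-free rate control. T90 is the time to 10% activity.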

Test [10] has as its system Bacteria. Description: Inhibition of bacterial AmpC beta-lactamase preincubated for 30 sec in presence of preloaded MDH relative to control. Conditions: concentration not given here. The method, boiled down: as §2
For test [11], the target named is T1, Malate dehydrogenase, mitochondrial (Homo sapiens). Description: Inhibition of preloaded MDH (unknown origin) preincubated for 30 sec in absence of preloaded AmpC. The method, boiled down: (§3)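 Porcine heart MDH assay: 200 μM nicotinamide adenine dinucleotide plus 200 μM oxaloacetate, read at 340 nm for 150 s, in 50 mM KPi pH 7 at room temperature. For preloading, the aggregator was first incubated 5 min with AmpC, then MDH was added and incubated for varying times. % activity is relative to an aggregator-free control.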

Test [12] shares this target. In words: Inhibition of preloaded MDH (unknown origin) preincubated for 30 sec in presence of preloaded AmpC. The method, boiled down:
as §3

The test system of test [13] is Bacteria. In words: Inhibition of bacterial AmpC beta-lactamase assessed as time reach to 90% inhibition in absence of preloaded MDH. In short, it runs like this:
as §2

Test [14] concerns Bacteria. Description: Inhibition of bacterial AmpC beta-lactamase assessed as time reach to 90% inhibition in presence of preloaded MDH. The method, boiled down:
as §2

For test [15], the system named is Escherichia coli. In words: Inhibition of Escherichia coli beta galactosidase using ortho-nitrophenyl-beta-galactoside as substrate. In short, it runs like this:
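E. coli β-galactosidase (overproducer) mixed with colloidal aggregator in 50 mM KPi pH 7, incubated 30 s–15 min at room temperature; reaction started with 300 μM ortho-nitrophenyl-β-galactoside and followed at 320 nm for 150 s. Initial rate divided by that of an aggregator-free control gives % activity.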

Active and inactive are the calls of the source. No cut-off for these calls is given here. A value given as a limit tells only on which side of the number the result lay.

For `CNC(=O)c1cc(Oc2ccc(NC(=O)Nc3ccc(Cl)c(C(F)(F)F)c3)cc2)ccn1`, the inhibition in [1] was determined as 100%; in test [2], 80%; in test [3], 40%; in test [4], 67%; in test [5], 100%; in test [6], 40%. In addition, the inhibition amounted to 80% in test [9] and 45% in test [10]. Moreover, in test [7], the Activity amounted to 20%. For the same compound, the TIME was more than 0.25 h in [8], 0.0167 h in test [13] and 0.0833 h in [14]. For the same compound, the inhibition result in test [11], in test [12] and in test [15] was “Active” in each case.

The values above are taken from ChEMBL document CHEMBL5030509, “A Crowding Barrier to Protein Inhibition in Colloidal Aggregates” (J Med Chem, 2021).
